In brackets after ≈: the same amount, converted by molar mass.
What was measured:
[1] = Cytotoxicity against Vero-C1008 cells at 6.25 to 50 ug/mL by neutral red uptake assay; type: cell-based; details: chlorocebus sabaeus
Procedure, shortened: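 Vero-C-1008 cells exposed to 6.25 to 50 μg/mL compound; viability read by neutral red uptake.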

[2] = test system: Pseudomonas aeruginosa; assay: Antibacterial activity against Pseudomonas aeruginosa at 50 to 100 uM after 24 hrs by well diffusion method; type: functional
Procedure, shortened: (§1)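 Nutrient agar plates with 10 mm wells cut by cork borer; 24-h subcultured bacteria swabbed on. Compounds dissolved in chloroform, 50 to 100 μM added to wells, gentamycin as standard. Incubated 24 h at 24–28 °C; inhibition zone diameter measured and converted to percent inhibition.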

[3] = test system: Mycobacterium tuberculosis; assay: Antitubercular activity against Mycobacterium tuberculosis H37Rv by MABA assay; type: functional
Procedure, shortened: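 Actives re-tested at lower concentrations against H37Rv (ATCC 27294) in BACTEC 12B medium by Microplate Alamar Blue Assay. MIC taken as lowest concentration giving […] fluorescence reduction versus controls; rifampin reference.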

[4] = test system: Salmonella typhi; assay: Antibacterial activity against Salmonella typhi at 50 to 100 uM after 24 hrs by well diffusion method; type: functional, Salmonella enterica subsp. enterica serovar Typhi; set-up: unit not given here; procedure, shortened: as §1
[5] = test system: Escherichia coli; assay: Antibacterial activity against Escherichia coli at 50 to 100 uM after 24 hrs by well diffusion method; type: functional; procedure, shortened: as §1
[6] = test system: Staphylococcus aureus; assay: Antibacterial activity against Staphylococcus aureus at 50 to 100 uM after 24 hrs by well diffusion method; type: functional; procedure, shortened: as §1

Molecule | Activity [1] | inhibition zone [2] [mm] | MIC [3] [µg/mL] | Inhibition [4] | inhibition zone [5] [mm] | inhibition zone [6] [mm] | inhibition [2] [%] | inhibition ([4]; Salmonella enterica subsp. enterica serovar Typhi) [%] | inhibition [5] [%] | inhibition [6] [%]
CC(=O)NNC(=O)CSc1nnc(Cc2csc(NC(=O)c3ccccc3)n2)n1NC(=O)c1cccc([N+](=O)[O-])c1 | Non-toxic | 18 | < 6.25 | 12 | 14 | 20 |  |  |  | 
O=C(CCl)NNC(=O)CSc1nnc(Cc2csc(NC(=O)c3ccccc3)n2)n1NC(=O)c1cccc([N+](=O)[O-])c1 | Non-toxic | 11 | < 6.25 | 12 | 18 | 14 |  |  |  | 
Nn1c(S)nnc1Cc1csc(NC(=O)CCl)n1 | Non-toxic | 17 |  | 12 | 14 | 18 |  |  |  | 
O=C(O)CCNc1nc(Cc2nnc(SCC(=O)NNC(=O)CCl)n2NC(=O)c2ccc(Cl)cc2)cs1 | Non-toxic |  | < 6.25 |  |  |  |  |  |  | 
CC(=O)NNC(=O)CSc1nnc(Cc2csc(NC(=O)CCl)n2)n1NC(=O)c1ccc(Cl)cc1 | Non-toxic | 21 | < 6.25 | 22 | 24 | 25 |  |  |  | 
O=C(Nc1nc(Cc2nnc(SCSc3nnc(Cc4csc(NC(=O)c5ccccc5)n4)n3NC(=O)c3cccc([N+](=O)[O-])c3)n2NC(=O)c2cccc([N+](=O)[O-])c2)cs1)c1ccccc1 | Non-toxic | 24 | < 6.25 | 19 | 24 | 26 |  |  |  | 
CC(=O)Nc1nc(Cc2nnc(SCC(=O)NNC(=O)CCl)n2NC(=O)c2cccc([N+](=O)[O-])c2)cs1 | Non-toxic | 18 | < 6.25 | 14 | 18 | 12 |  |  |  | 
CC(=O)NNC(=O)CSc1nnc(Cc2csc(NC(=O)CCl)n2)n1NC(=O)c1cccc([N+](=O)[O-])c1 | Non-toxic | 24 | < 6.25 | 24 | 18 | 27 |  |  |  | 
CC(=O)Nc1nc(Cc2nnc(SCSc3nnc(Cc4csc(NC(C)=O)n4)n3NC(=O)c3ccc(Cl)cc3)n2NC(=O)c2ccc(Cl)cc2)cs1 | Non-toxic | 21 | < 6.25 | 17 | 24 | 24 |  |  |  | 
GENTAMICIN |  |  |  |  |  |  | 35 | 30 | 31 | 34
O=C(O)CCNc1nc(Cc2nnc(SCC(=O)NNC(=O)CCl)n2NC(=O)c2cccc([N+](=O)[O-])c2)cs1 | Non-toxic | 26 | < 6.25 | 24 | 24 | 24 |  |  |  | 
O=C(CCl)Nc1nc(Cc2nnc(SCSc3nnc(Cc4csc(NC(=O)CCl)n4)n3NC(=O)c3cccc([N+](=O)[O-])c3)n2NC(=O)c2cccc([N+](=O)[O-])c2)cs1 | Non-toxic | 30 | < 6.25 | 24 | 27 | 18 |  |  |  | 
O=C(Nc1nc(Cc2nnc(SCSc3nnc(Cc4csc(NC(=O)c5ccccc5)n4)n3NC(=O)c3ccc(Cl)cc3)n2NC(=O)c2ccc(Cl)cc2)cs1)c1ccccc1 | Non-toxic | 27 | < 6.25 | 12 | 20 | 29 |  |  |  | 
COC(=O)CSc1nnc(Cc2csc(NC(=O)CCl)n2)n1NC(=O)c1cccc([N+](=O)[O-])c1 | Non-toxic | 24 | < 6.25 | 20 | 20 | 26 |  |  |  | 
CC(=O)NNC(=O)CSc1nnc(Cc2csc(NCCC(=O)O)n2)n1NC(=O)c1ccc(Cl)cc1 | Non-toxic | 21 | < 6.25 | 18 | 26 | 20 |  |  |  | 
Nn1c(S)nnc1CSc1nnc(Cc2csc(NCCC(=O)O)n2)n1NC(=O)c1ccc(Cl)cc1 | Non-toxic | 24 | < 6.25 | 23 | 19 | 21 |  |  |  | 
Nn1c(S)nnc1Cc1csc(NCCC(=O)O)n1 | Non-toxic | 22 | < 6.25 | 16 | 20 | 25 |  |  |  | 

Molecule | Activity [1] | inhibition zone [2] [mm] | MIC [3] [µg/mL] | Inhibition [4] | inhibition zone [5] [mm] | inhibition zone [6] [mm] | inhibition [2] [%] | inhibition ([4]; Salmonella enterica subsp. enterica serovar Typhi) [%] | inhibition [5] [%] | inhibition [6] [%]
O=C(CSc1nnc(Cc2csc(NC(=O)CCl)n2)n1NC(=O)c1ccc(Cl)cc1)NNC(=O)c1ccccc1 | Non-toxic | 26 | < 6.25 | 20 | 21 | 21 |  |  |  | 
O=C(O)CCNc1nc(Cc2nnc(SCC(=O)NNC(=O)c3ccccc3)n2NC(=O)c2ccc(Cl)cc2)cs1 | Non-toxic | 25 | < 6.25 | 23 | 19 | 18 |  |  |  | 
Nn1c(S)nnc1CSc1nnc(Cc2csc(NC(=O)c3ccccc3)n2)n1NC(=O)c1ccc(Cl)cc1 | Non-toxic | 19 | < 6.25 | 19 | 20 | 26 |  |  |  | 
COC(=O)CSc1nnc(Cc2csc(NC(=O)c3ccccc3)n2)n1NC(=O)c1ccc(Cl)cc1 | Non-toxic | 22 | < 6.25 | 16 | 20 | 22 |  |  |  | 
COC(=O)CSc1nnc(Cc2csc(NC(C)=O)n2)n1NC(=O)c1cccc([N+](=O)[O-])c1 | Non-toxic | 22 | < 6.25 | 18 | 20 | 24 |  |  |  | 
CC(=O)NNC(=O)CSc1nnc(Cc2csc(NCCC(=O)O)n2)n1NC(=O)c1cccc([N+](=O)[O-])c1 | Non-toxic | 10 | < 6.25 | 14 | 14 | 24 |  |  |  | 
O=C(CSc1nnc(Cc2csc(NC(=O)c3ccccc3)n2)n1NC(=O)c1ccc(Cl)cc1)NNC(=O)c1ccccc1 | Non-toxic | 24 | < 6.25 | 18 | 18 | 19 |  |  |  | 
CO[C@H]1/C=C/O[C@@]2(C)Oc3c(C)c(O)c4c(O)c(c(/C=N/N5CCN(C)CC5)c(O)c4c3C2=O)NC(=O)/C(C)=C\C=C\[C@H](C)[C@H](O)[C@@H](C)[C@@H](O)[C@@H](C)[C@H](OC(C)=O)[C@@H]1C [RIFAMPIN] |  |  | 0.015 (≈ 0.0182 µM) |  |  |  |  |  |  | 
O=C(CCl)Nc1nc(Cc2nnc(SCSc3nnc(Cc4csc(NC(=O)CCl)n4)n3NC(=O)c3ccc(Cl)cc3)n2NC(=O)c2ccc(Cl)cc2)cs1 | Non-toxic | 28 | < 6.25 | 18 | 29 | 23 |  |  |  | 
O=C(O)CCNc1nc(Cc2nnc(SCSc3nnc(Cc4csc(NCCC(=O)O)n4)n3NC(=O)c3cccc([N+](=O)[O-])c3)n2NC(=O)c2cccc([N+](=O)[O-])c2)cs1 | Non-toxic | 26 | < 6.25 | 18 | 21 | 25 |  |  |  | 
O=C(CSc1nnc(Cc2csc(NC(=O)c3ccccc3)n2)n1NC(=O)c1cccc([N+](=O)[O-])c1)NNC(=O)c1ccccc1 | Non-toxic | 12 | < 6.25 | 12 | 14 | 18 |  |  |  | 
CC(=O)Nc1nc(Cc2nnc(SCC(=O)NNC(=O)c3ccccc3)n2NC(=O)c2ccc(Cl)cc2)cs1 | Non-toxic | 22 | < 6.25 | 17 | 20 | 28 |  |  |  | 
CC(=O)Nc1nc(Cc2nnc(SCC(=O)NNC(=O)c3ccccc3)n2NC(=O)c2cccc([N+](=O)[O-])c2)cs1 | Non-toxic | 30 | < 6.25 | 27 | 30 | 32 |  |  |  | 
Nn1c(S)nnc1CSc1nnc(Cc2csc(NC(=O)c3ccccc3)n2)n1NC(=O)c1cccc([N+](=O)[O-])c1 | Non-toxic | 27 | < 6.25 | 19 | 20 | 24 |  |  |  | 
NNC(=O)CSc1nnc(Cc2csc(NCCC(=O)O)n2)n1NC(=O)c1cccc([N+](=O)[O-])c1 | Non-toxic | 28 | < 6.25 | 21 | 16 | 24 |  |  |  | 
O=C(CCl)NNC(=O)CSc1nnc(Cc2csc(NC(=O)CCl)n2)n1NC(=O)c1ccc(Cl)cc1 | Non-toxic |  | < 6.25 |  | 18 | 24 |  |  |  | 
COC(=O)CSc1nnc(Cc2csc(NCCC(=O)O)n2)n1NC(=O)c1cccc([N+](=O)[O-])c1 | Non-toxic | 22 | < 6.25 | 20 |  | 22 |  |  |  | 
